Values joined by “and” are separate entries in the source; they are usually repeats but may differ in a detail not shown here. Equal entries are not always repeated. “Also recorded” adds a separate entry of the source. Where two headings read alike, the source gives them in different places.
Key:
[1] = molecular target: T1, Full-length PilB (CtPilB) (Chloracidobacterium thermophilum, UniProt G2LDI3); experiment: ITC ligand binding to full-length PilB with or without effector; conditions: for N, number of ligand binding sites per protein: per PilB hexamer
T1 sequence (G2LDI3 1-614): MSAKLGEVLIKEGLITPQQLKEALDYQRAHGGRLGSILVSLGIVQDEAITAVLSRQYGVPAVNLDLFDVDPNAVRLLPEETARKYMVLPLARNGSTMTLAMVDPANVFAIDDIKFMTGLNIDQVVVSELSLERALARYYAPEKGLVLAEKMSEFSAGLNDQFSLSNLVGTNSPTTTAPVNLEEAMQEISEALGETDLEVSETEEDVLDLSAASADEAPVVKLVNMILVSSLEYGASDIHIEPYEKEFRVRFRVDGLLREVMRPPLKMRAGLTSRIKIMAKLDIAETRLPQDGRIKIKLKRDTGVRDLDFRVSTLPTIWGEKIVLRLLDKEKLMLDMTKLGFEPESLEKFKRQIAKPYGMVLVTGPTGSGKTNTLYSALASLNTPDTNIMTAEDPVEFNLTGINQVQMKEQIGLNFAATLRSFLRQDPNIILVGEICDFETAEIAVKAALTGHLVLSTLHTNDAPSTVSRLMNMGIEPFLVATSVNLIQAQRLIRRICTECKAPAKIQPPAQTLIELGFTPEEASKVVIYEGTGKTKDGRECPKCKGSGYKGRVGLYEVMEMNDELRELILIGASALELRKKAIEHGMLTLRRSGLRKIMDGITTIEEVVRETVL
Outline: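 ITC at 25 °C using full-length hexameric PilB (expressed in E. coli XL1-Blue; Ni-NTA/SEC) dialysed into activity buffer. cdG runs: 5.3 μM protein, 0.5 mM cdG, one 0.4 μl then 29 × 1 μl injections, 150 s apart. ATPγS/ADP runs: 15 μM protein, 1 mM titrant, one 0.4 μl then 39 × 1 μl injections, 120 s apart. Optional effector pre-incubation: 15 min on ice (cdG 100 μM; ATPγS/ADP 50 μM). Buffer-only heats subtracted; single-site fit.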

PilBN = molecular target: T2, PilBN (Chloracidobacterium thermophilum, UniProt G2LDI3); experiment: ITC ligand binding to PilBN; conditions: for binding detected by ITC: 30 μM PilBN, Supplementary Figure S4A,B
T2 sequence (G2LDI3 1-146): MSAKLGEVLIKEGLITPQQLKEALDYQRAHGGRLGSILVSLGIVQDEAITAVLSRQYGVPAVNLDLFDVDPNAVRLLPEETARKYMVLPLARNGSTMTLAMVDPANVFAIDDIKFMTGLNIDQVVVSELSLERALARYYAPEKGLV
Outline: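 ITC at 25 °C, 300 rpm stirring. His-tagged PilBN (expressed in E. coli BL21(DE3)) was purified by Ni-NTA and size exclusion, dialysed into activity buffer, and set at 30 μM final in the cell. Syringe held 0.5 mM cdG, given as one 0.4 μl and 29 × 1 μl injections 150 s apart. Buffer-only heats were subtracted. Fit used a single-set-of-identical-sites model; ≥3 independent runs.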

PilBΔN = molecular target: T3, PilBΔN (Chloracidobacterium thermophilum, UniProt G2LDI3); experiment: ITC ligand binding to PilBΔN; conditions: for ΔG / ΔH / N, number of ligand binding sites per protein: ITC; for ΔG / ΔH: 25 °C; for N, number of ligand binding sites per protein: per PilBΔN hexamer
T3 sequence (G2LDI3 140-614): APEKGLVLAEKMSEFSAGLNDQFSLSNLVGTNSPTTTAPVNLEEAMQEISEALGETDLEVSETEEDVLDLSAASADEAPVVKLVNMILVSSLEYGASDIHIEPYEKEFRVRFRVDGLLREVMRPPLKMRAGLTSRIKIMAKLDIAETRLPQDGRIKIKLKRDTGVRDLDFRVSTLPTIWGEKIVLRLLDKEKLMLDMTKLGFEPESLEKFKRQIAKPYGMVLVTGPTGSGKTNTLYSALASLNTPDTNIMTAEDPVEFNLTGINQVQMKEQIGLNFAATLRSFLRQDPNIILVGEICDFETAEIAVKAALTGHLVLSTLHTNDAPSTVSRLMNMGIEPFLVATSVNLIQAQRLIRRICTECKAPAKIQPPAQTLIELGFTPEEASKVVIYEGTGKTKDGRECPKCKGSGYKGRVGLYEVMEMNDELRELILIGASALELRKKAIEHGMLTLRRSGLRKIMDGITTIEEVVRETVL

[2] = test system: full-length CtPilB ATPase; experiment: Malachite green-based ATPase assay of full-length CtPilB in the presence of cdG; format: biochemical, Chloracidobacterium thermophilum
Outline: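 Full-length PilB (75 nM) ATPase was read by malachite green phosphate endpoint after 15 min at 54 °C in activity buffer, with cdG at 0, 2 or 200 μM. Kinetic runs used 0.5 and 1.0 mM ATP with or without cdG. No-protein ATP blanks served as controls.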

VcMshE = conditions: in vitro; cited from earlier work
[3] = molecular target: PilBΔN (truncated CtPilB without the first 139 residues) (Chloracidobacterium thermophilum); experiment: SEC

Row | Molecule | ΔG ([1]; ITC, 25 °C, no effector) [kcal/mol] | ΔH ([1]; ITC, 25 °C, no effector) | N, number of ligand binding sites per protein ([1]; ITC, no effector) | ΔG ([1]; effector cdG 100 μM) [kcal/mol] | ΔH ([1]; effector cdG 100 μM) | N, number of ligand binding sites per protein ([1]; effector cdG 100 μM) | binding detected by ITC (PilBN) | ΔG (PilBΔN; no effector) [kcal/mol] | ΔH (PilBΔN; no effector) | N, number of ligand binding sites per protein (PilBΔN; no effector) | further results
1 | Nc1ncnc2c1ncn2[C@@H]1O[C@H](COP(=O)(O)OP(=O)(O)OP(=O)(O)O)[C@@H](O)[C@H]1O [ATP] | – | – | – | – | – | – | – | – | – | – | N, stoichiometry per PilB hexamer ([1]; ITC with ATP, hydrolysis interferes): 2
2 | Nc1ncnc2c1ncn2[C@@H]1O[C@H](COP(=O)(O)OP(=O)(O)O)[C@@H](O)[C@H]1O [ADP] | -7.3 | -15.4 kcal/mol and -15.4 ± 1.0 kcal/mol | 2.20±0.02 | -6.9 | -46.2 kcal/mol and -46.2 ± 1.6 kcal/mol | 1.79±0.06 | no detectable binding; also recorded: without detectable binding | -7.0 | -16.2 kcal/mol and -16.2 ± 0.4 kcal/mol | 2.20±0.03 | Kd ([1]; read-out: apparent dissociation constant KD, ITC, 25 °C, no effector, 15 μM PilB): 4.3 ± 1 µM
3 | Nc1ncnc2c1ncn2[C@@H]1O[C@H](CO[P@](=O)(O)O[P@](=O)(O)O[P@@](=O)(O)S)[C@@H](O)[C@H]1O [ATPγS] | -7.4 | -10.3 ± 0.3 kcal/mol | 2.8 and 2.8±0.06 | -7.4 | -10.3 ± 0.3 kcal/mol | 2.91±0.04 | no detectable binding; also recorded: without detectable binding | -7.2 | -11.5 kcal/mol and -11.5 ± 0.6 kcal/mol | 2.42±0.07 | Kd ([1]; apparent dissociation constant KD, ITC, 25 °C, no effector, 15 μM PilB): 3.8 ± 0.5 µM; Kd (PilBΔN): 5.2 ± 0.7 µM; KD for PilBΔN higher than KD for full-length PilB (PilBΔN; PilBΔN versus full-length PilB, no effector): ~40%
4 | Nc1nc2c(ncn2[C@@H]2O[C@@H]3COP(=O)(O)O[C@H]4[C@@H](O)[C@H](n5cnc6c(=O)[nH]c(N)nc65)O[C@@H]4COP(=O)(O)O[C@H]3[C@H]2O)c(=O)[nH]1 [cdG, cyclic-di-GMP] | – | -14.5 kcal/mol and -14.5 ± 0.13 kcal/mol | 5.83±0.01 | – | – | – | – | – | – | – | effect on ATPase activity, kinetic assay ([2]; cdG 0, 2 or 200 μM, ATP 0.5 and 1.0 mM, Supplementary Figure S5): not statistically significant; also recorded: did not affect; effect on ATPase activity, endpoint assay ([2]; cdG at 0, 2 and 200 μM, data not shown): no difference; Kd ([1]; apparent dissociation constant KD, ITC, 25 °C, no effector, 5.3 μM PilB): 0.053 ± 0.01 µM; ΔG ([1]; effector ADP 50 μM): -10.6 kcal/mol; ΔH ([1]; effector ADP 50 μM): -12.0 ± 0.09 kcal/mol; N, number of ligand binding sites per protein ([1]; effector ADP 50 μM): 5.94±0.09; ΔH ([1]; effector ATPγS 50 μM): -14.0 ± 0.3 kcal/mol; N, number of ligand binding sites per protein ([1]; effector ATPγS 50 μM): 6.33±0.08; effect of cdG on ATPase activity (VcMshE): only to a very limited extent; Kd (PilBN): 0.107 ± 0.014 µM; ΔG (PilBN; ITC, 25 °C, no effector): -9.5 kcal/mol; ΔH (PilBN; ITC, 25 °C, no effector): -7.4 ± 0.5 kcal/mol; −TΔS (PilBN; ITC, 25 °C, no effector): -2.1 kcal/mol; N, number of ligand binding sites per protein (PilBN; ITC, no effector, PilBN monomer): 1.09±0.03; binding detected by ITC (PilBΔN; 5.3 μM PilBΔN, Supplementary Figure S4C): Nor was there any detectable binding
5 | PilBΔN (truncated CtPilB without the first 139 residues) (from UniProt A0ABV9NNI3 140-574) (domain or fragment) | – | – | – | – | – | – | – | – | – | – | stoichiometry N [3]: 6

From article PMC6957770 (Biochemical Journal, 2020)
